Structures are written as SMILES. “Also recorded” adds a separate entry of the source.

Series [1] is described as follows: In vivo pharmacokinetic study. Also on record: species or system Sprague–Dawley rats. In short, it runs like this: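 Male Sprague–Dawley rats (~300 g) were anaesthetised with Zoletil i.m. at […]. They received test compound in 10% ethanol or as albumin nanoparticles s.c. at 0.33 mg g−1. Blood (400 μL) was drawn from the subclavian vein at 0.08–6 h into heparin tubes. Plasma was spiked with carbamazepine internal standard, deproteinised with methanol, dried and reconstituted in methanol. Analysis was by RP-18 HPLC at 265 nm, and parameters were computed by first-order kinetic modelling.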

For series [2] the following is noted: cited from earlier work.
Series [3] deals with Peripheral Blood Mononuclear Cells (PBMCs). In words: Ex vivo peripheral blood mononuclear cells. In kind it is cell-based, male Sprague–Dawley rats. To be noted: rat PBMCs. The method in brief:
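PBMCs came from the peripheral blood of male Sprague–Dawley rats. They were isolated by Ficoll–Paque density-gradient centrifugation, collected from the interphase and washed three times in RPMI 1640. Cells were plated at 1×10^6/well in RPMI 1640 with 10% FBS (37 °C, 5% CO2) and incubated overnight with free test compound or albumin-nanoparticle formulation. Viability was then read by the CCK-8 A450 procedure used for HuT-78.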

For series [4] the following is noted: cited from earlier work. This is another data set of the same source.
The conditions of series [5]: clinical; cited from earlier work.
The mark [6] stands for this setting: male, Sprague-Dawley, rat, plasma, sc, 0.333 mg.

For the compound `O=C(/C=C/c1cccc(S(=O)(=O)Nc2ccccc2)c1)NO` [Belinostat], the CL in series [1] (SD rats, subcutaneous, 0.333 mg g^−1, n = 3) was found to be 5.32 ± 1.53 mL/h. In series [1] (setting [6]), the exposure AUC(0-t) – broadly, the area under the concentration-time curve up to a stated or last time point – is 62000 ± 28700 ng·h/mL; the Cmax (as a rule, the maximum level reached in the sampled fluid or tissue) came to 8650 ± 780 ng/mL; the time of peak concentration (Tmax) (in general, the time from dosing to the highest level) stood at 0.43 ± 0.13 h; the half-life (commonly the time in which the quantity being followed falls by half) was 4.66 ± 1.66 h. Besides, the protein binding affinity in series [2] is recorded as 92.9–95.8%. Also, the “viability of PBMCs” value in series [3] (concentration 10 μM) was “decreases”. Moreover, the “viability (survival) of PBMC” value in series [3] (high dose 100 μM) is given as “did not survive; also recorded: no survival”. In series [4], the log partition coefficient (log P) (commonly the decadic logarithm of the partition coefficient of the neutral form, usually between octanol and water) was 1.83; the pKa (commonly the negative logarithm of the acid dissociation constant) is listed as 7.87. Also, in series [5], the “thrombocytopenia adverse events, Grade 3 to 4” value is listed as ~ 7% and the “thrombocytopenia adverse events, all grades” value is ~ 16%.
